Measurements as given in ChEMBL document CHEMBL3045708, “Potential antagonistic effects of nine natural fatty acids against Meloidogyne incognita” (2012).

Experiments:
Format in all cases: functional
Meloidogyne incognita [1] = assay: Nematicidal activity against second-stage juvenile of Meloidogyne incognita (root-knot nematode) assessed as mortality at 25 degC at 1000 umol/L after 24 hr Rvb = 1.47 to 2.51%)
Meloidogyne incognita [2] = assay: Nematicidal activity against second-stage juvenile of Meloidogyne incognita (root-knot nematode) assessed as mortality at 25 degC at 1000 umol/L after 12 hr (reference value: 1.79 to 3.30%)
Meloidogyne incognita [3] = assay: Nematicidal activity against second-stage juvenile of Meloidogyne incognita (root-knot nematode) assessed as mortality at 25 degC at 100 umol/L after 24 hr (reference value: 1.47 to 2.51%)
Meloidogyne incognita [4] = assay: Nematicidal activity against second-stage juvenile of Meloidogyne incognita (root-knot nematode) assessed as mortality at 25 degC at 100 umol/L after 12 hr (reference value: 1.79 to 3.30%)
Meloidogyne incognita [5] = assay: Nematicidal activity against Meloidogyne incognita (root-knot nematode) assessed as cumulative percentage of egg hatching at 25 degC at 2000 umol/L on day 21 (SDW control = 44.87 +/- 3.93%)
Method in brief: (§1)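 Eggs (500 in 1 mL suspension) held on a 1 cm sieve of 35 μm pore, set in the center well of a 24-well plate. About 2 mL of fatty acid solution (final 100, 1000 or 2000 μmol/L) was added, reaching only the sieve bottom. The fatty acid was dissolved in acetone/Tween-80/DMSO medium and diluted with sterile distilled water. SDW and medium served as controls. One treatment per plate, six replicates, parafilm-sealed, 25 °C. Hatched J2s were counted and the solution renewed on days 3, 7, 14 and 21; values are cumulative % hatch as mean ± SE.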

Meloidogyne incognita [6] = assay: Nematicidal activity against Meloidogyne incognita (root-knot nematode) assessed as cumulative percentage of egg hatching at 25 degC at 1000 umol/L on day 21 (SDW control = 44.87 +/- 3.93%); method in brief: as §1
Meloidogyne incognita [7] = assay: Nematicidal activity against Meloidogyne incognita (root-knot nematode) assessed as cumulative percentage of egg hatching at 25 degC at 100 umol/L on day 21 (SDW control = 44.87 +/- 3.93%); method in brief: as §1
Meloidogyne incognita [8] = assay: Nematicidal activity against Meloidogyne incognita (root-knot nematode) assessed as cumulative percentage of egg hatching at 25 degC at 2000 umol/L on day 14 (SDW control = 35.77 +/- 4.48%); method in brief: as §1
Meloidogyne incognita [9] = assay: Nematicidal activity against Meloidogyne incognita (root-knot nematode) assessed as cumulative percentage of egg hatching at 25 degC at 1000 umol/L on day 14 (SDW control = 35.77 +/- 4.48%); method in brief: as §1
Meloidogyne incognita [10] = assay: Nematicidal activity against Meloidogyne incognita (root-knot nematode) assessed as cumulative percentage of egg hatching at 25 degC at 100 umol/L on day 14 (SDW control = 35.77 +/- 4.48%); method in brief: as §1
Meloidogyne incognita [11] = assay: Nematicidal activity against Meloidogyne incognita (root-knot nematode) assessed as cumulative percentage of egg hatching at 25 degC at 2000 umol/L on day 7 (SDW control = 12.63 +/- 3.84%); method in brief: as §1
Meloidogyne incognita [12] = assay: Nematicidal activity against Meloidogyne incognita (root-knot nematode) assessed as cumulative percentage of egg hatching at 25 degC at 1000 umol/L on day 7 (SDW control = 12.63 +/- 3.84%); method in brief: as §1
Meloidogyne incognita [13] = assay: Nematicidal activity against Meloidogyne incognita (root-knot nematode) assessed as cumulative percentage of egg hatching at 25 degC at 100 umol/L on day 7 (SDW control = 12.63 +/- 3.84%); method in brief: as §1
Meloidogyne incognita [14] = assay: Nematicidal activity against Meloidogyne incognita (root-knot nematode) assessed as cumulative percentage of egg hatching at 25 degC at 2000 umol/L on day 3 (SDW control = 0.57 +/- 0.37%); method in brief: as §1
Meloidogyne incognita [15] = assay: Nematicidal activity against Meloidogyne incognita (root-knot nematode) assessed as cumulative percentage of egg hatching at 25 degC at 1000 umol/L on day 3 (SDW control = 0.57 +/- 0.37%); method in brief: as §1
Meloidogyne incognita [16] = assay: Nematicidal activity against Meloidogyne incognita (root-knot nematode) root-knot nematodes assessed as cumulative percentage of egg hatching at 25 degC at 100 umol/L on day 3 (SDW control = 0.57 +/- 0.37%); method in brief: as §1
Meloidogyne incognita [17] = assay: Nematicidal activity against second-stage juvenile of Meloidogyne incognita (root-knot nematode) assessed as mortality at 25 degC at 2000 umol/L after 24 hr Rvb = 1.47 to 2.51%)
Meloidogyne incognita [18] = assay: Nematicidal activity against second-stage juvenile of Meloidogyne incognita (root-knot nematode) assessed as mortality at 25 degC at 2000 umol/L after 12 hr (reference value: 1.79 to 3.30%)

CCCC(=O)O [BUTYRIC ACID]
mortality at 1000 µM (Meloidogyne incognita [1]): 2.34% | mortality at 1000 µM (Meloidogyne incognita [2]): 3.34% | mortality at 100 µM (Meloidogyne incognita [3]): 2.91% | mortality at 100 µM (Meloidogyne incognita [4]): 2.55% | Activity (Meloidogyne incognita [5]): 14.13% | Activity (Meloidogyne incognita [6]): 21.47% | Activity (Meloidogyne incognita [7]): 20.37% | Activity (Meloidogyne incognita [8]): 8.17% | Activity (Meloidogyne incognita [9]): 17.17% | Activity (Meloidogyne incognita [10]): 13.9% | Activity (Meloidogyne incognita [11]): 4.47% | Activity (Meloidogyne incognita [12]): 7.87% | Activity (Meloidogyne incognita [13]): 6.7% | Activity (Meloidogyne incognita [14]): 0.67% | Activity (Meloidogyne incognita [15]): 2% | Activity (Meloidogyne incognita [16]): 1.6% | mortality at 2000 µM (Meloidogyne incognita [17]): 3.28% | mortality at 2000 µM (Meloidogyne incognita [18]): 3.23%

CCCCCCCCCC(=O)O [DECANOIC ACID]
mortality at 1000 µM (Meloidogyne incognita [1]): 1.63% | mortality at 1000 µM (Meloidogyne incognita [2]): 16.9% | mortality at 100 µM (Meloidogyne incognita [3]): 5.16% | mortality at 100 µM (Meloidogyne incognita [4]): 2.01% | Activity (Meloidogyne incognita [5]): 7.1% | Activity (Meloidogyne incognita [6]): 16.4% | Activity (Meloidogyne incognita [7]): 25.93% | Activity (Meloidogyne incognita [8]): 4.8% | Activity (Meloidogyne incognita [9]): 11.5% | Activity (Meloidogyne incognita [10]): 19.57% | Activity (Meloidogyne incognita [11]): 2.07% | Activity (Meloidogyne incognita [12]): 4.77% | Activity (Meloidogyne incognita [13]): 4.73% | Activity (Meloidogyne incognita [14]): 0.23% | Activity (Meloidogyne incognita [15]): 0.97% | Activity (Meloidogyne incognita [16]): 0.43% | mortality at 2000 µM (Meloidogyne incognita [17]): 61% | mortality at 2000 µM (Meloidogyne incognita [18]): 25.2%

CCCCCCCCCCCC(=O)O [DODECANOATE]
mortality at 1000 µM (Meloidogyne incognita [1]): 2.46% | mortality at 1000 µM (Meloidogyne incognita [2]): 21.3% | mortality at 100 µM (Meloidogyne incognita [3]): 15.8% | mortality at 100 µM (Meloidogyne incognita [4]): 1.22% | Activity (Meloidogyne incognita [5]): 20.77% | Activity (Meloidogyne incognita [6]): 24.17% | Activity (Meloidogyne incognita [7]): 27.1% | Activity (Meloidogyne incognita [8]): 17.47% | Activity (Meloidogyne incognita [9]): 20.37% | Activity (Meloidogyne incognita [10]): 20.1% | Activity (Meloidogyne incognita [11]): 7.57% | Activity (Meloidogyne incognita [12]): 12.7% | Activity (Meloidogyne incognita [13]): 4.73% | Activity (Meloidogyne incognita [14]): 1.6% | Activity (Meloidogyne incognita [15]): 3.67% | Activity (Meloidogyne incognita [16]): 0.5% | mortality at 2000 µM (Meloidogyne incognita [17]): 41.3% | mortality at 2000 µM (Meloidogyne incognita [18]): 38%

CCCCCC(=O)O [HEXANOATE]
mortality at 1000 µM (Meloidogyne incognita [1]): 2.29% | mortality at 1000 µM (Meloidogyne incognita [2]): 1.09% | mortality at 100 µM (Meloidogyne incognita [3]): 1.5% | mortality at 100 µM (Meloidogyne incognita [4]): 0.39% | Activity (Meloidogyne incognita [5]): 19.67% | Activity (Meloidogyne incognita [6]): 21.2% | Activity (Meloidogyne incognita [7]): 15.97% | Activity (Meloidogyne incognita [8]): 14.4% | Activity (Meloidogyne incognita [9]): 16.67% | Activity (Meloidogyne incognita [10]): 9.57% | Activity (Meloidogyne incognita [11]): 6.4% | Activity (Meloidogyne incognita [12]): 7.67% | Activity (Meloidogyne incognita [13]): 2.97% | Activity (Meloidogyne incognita [14]): 0.8% | Activity (Meloidogyne incognita [15]): 2.77% | Activity (Meloidogyne incognita [16]): 0.87% | mortality at 2000 µM (Meloidogyne incognita [17]): 4.44% | mortality at 2000 µM (Meloidogyne incognita [18]): 2.02%

CCCCC/C=C\C/C=C\CCCCCCCC(=O)O [LINOLEIC ACID]
mortality at 1000 µM (Meloidogyne incognita [1]): 3.3% | mortality at 1000 µM (Meloidogyne incognita [2]): 4.72% | mortality at 100 µM (Meloidogyne incognita [3]): 3.72% | mortality at 100 µM (Meloidogyne incognita [4]): 3.12% | Activity (Meloidogyne incognita [5]): 11.33% | Activity (Meloidogyne incognita [6]): 29.47% | Activity (Meloidogyne incognita [7]): 37.97% | Activity (Meloidogyne incognita [8]): 5.87% | Activity (Meloidogyne incognita [9]): 20.43% | Activity (Meloidogyne incognita [10]): 29.8% | Activity (Meloidogyne incognita [11]): 2.3% | Activity (Meloidogyne incognita [12]): 6.6% | Activity (Meloidogyne incognita [13]): 6.17% | Activity (Meloidogyne incognita [14]): 0.33% | Activity (Meloidogyne incognita [15]): 0.13% | Activity (Meloidogyne incognita [16]): 0.33% | mortality at 2000 µM (Meloidogyne incognita [17]): 5.1% | mortality at 2000 µM (Meloidogyne incognita [18]): 3.41%

CCCCCCCCCCCCCC(=O)O [MYRISTIC ACID]
mortality at 1000 µM (Meloidogyne incognita [1]): 1.57% | mortality at 1000 µM (Meloidogyne incognita [2]): 2.29% | mortality at 100 µM (Meloidogyne incognita [3]): 2.46% | mortality at 100 µM (Meloidogyne incognita [4]): 1.31% | Activity (Meloidogyne incognita [5]): 20% | Activity (Meloidogyne incognita [6]): 23.97% | Activity (Meloidogyne incognita [7]): 27.67% | Activity (Meloidogyne incognita [8]): 12% | Activity (Meloidogyne incognita [9]): 12.93% | Activity (Meloidogyne incognita [10]): 18.4% | Activity (Meloidogyne incognita [11]): 1.53% | Activity (Meloidogyne incognita [12]): 1.47% | Activity (Meloidogyne incognita [13]): 8.87% | Activity (Meloidogyne incognita [14]): 0.27% | Activity (Meloidogyne incognita [15]): 0.37% | Activity (Meloidogyne incognita [16]): 1.8% | mortality at 2000 µM (Meloidogyne incognita [17]): 3.76% | mortality at 2000 µM (Meloidogyne incognita [18]): 2.11%

CCCCCCCC(=O)O [OCTANOIC ACID]
mortality at 1000 µM (Meloidogyne incognita [1]): 1.08% | mortality at 1000 µM (Meloidogyne incognita [2]): 65.6% | mortality at 100 µM (Meloidogyne incognita [3]): 40.5% | mortality at 100 µM (Meloidogyne incognita [4]): 1.65% | Activity (Meloidogyne incognita [5]): 15.07% | Activity (Meloidogyne incognita [6]): 21% | Activity (Meloidogyne incognita [7]): 30.93% | Activity (Meloidogyne incognita [8]): 13.07% | Activity (Meloidogyne incognita [9]): 16.87% | Activity (Meloidogyne incognita [10]): 23.63% | Activity (Meloidogyne incognita [12]): 9.03% | Activity (Meloidogyne incognita [13]): 8.6% | Activity (Meloidogyne incognita [14]): 0.73% | Activity (Meloidogyne incognita [15]): 2.6% | Activity (Meloidogyne incognita [16]): 2.3% | mortality at 2000 µM (Meloidogyne incognita [17]): 56.4% | mortality at 2000 µM (Meloidogyne incognita [18]): 49.9%

CCCCCCCC/C=C\CCCCCCCC(=O)O [OLEIC ACID]
mortality at 1000 µM (Meloidogyne incognita [1]): 2.42% | mortality at 1000 µM (Meloidogyne incognita [2]): 4.52% | mortality at 100 µM (Meloidogyne incognita [3]): 3.54% | mortality at 100 µM (Meloidogyne incognita [4]): 3.54% | Activity (Meloidogyne incognita [5]): 21.8% | Activity (Meloidogyne incognita [6]): 25.57% | Activity (Meloidogyne incognita [7]): 24.93% | Activity (Meloidogyne incognita [8]): 16.53% | Activity (Meloidogyne incognita [9]): 18.53% | Activity (Meloidogyne incognita [10]): 16.6% | Activity (Meloidogyne incognita [11]): 7.47% | Activity (Meloidogyne incognita [12]): 6.03% | Activity (Meloidogyne incognita [13]): 6.07% | Activity (Meloidogyne incognita [14]): 1.23% | Activity (Meloidogyne incognita [15]): 0.67% | Activity (Meloidogyne incognita [16]): 1.47% | mortality at 2000 µM (Meloidogyne incognita [17]): 4.58% | mortality at 2000 µM (Meloidogyne incognita [18]): 4.49%

CCCCCCCCCCCCCCCC(=O)O [PALMITIC ACID]
mortality at 1000 µM (Meloidogyne incognita [1]): 3.03% | mortality at 1000 µM (Meloidogyne incognita [2]): 6.71% | mortality at 100 µM (Meloidogyne incognita [3]): 3.36% | mortality at 100 µM (Meloidogyne incognita [4]): 3.33% | Activity (Meloidogyne incognita [5]): 20.17% | Activity (Meloidogyne incognita [6]): 13.4% | Activity (Meloidogyne incognita [7]): 22.3% | Activity (Meloidogyne incognita [8]): 17.23% | Activity (Meloidogyne incognita [9]): 9.53% | Activity (Meloidogyne incognita [10]): 15.07% | Activity (Meloidogyne incognita [11]): 6.63% | Activity (Meloidogyne incognita [12]): 2.8% | Activity (Meloidogyne incognita [13]): 5.73% | Activity (Meloidogyne incognita [14]): 0.7% | Activity (Meloidogyne incognita [15]): 0.23% | Activity (Meloidogyne incognita [16]): 1.13% | mortality at 2000 µM (Meloidogyne incognita [17]): 4.91% | mortality at 2000 µM (Meloidogyne incognita [18]): 5.44%
